Source: ChEMBL document CHEMBL5033998, “Discovery of DDO-2213 as a Potent and Orally Bioavailable Inhibitor of the WDR5-Mixed Lineage Leukemia 1 Protein-Protein Interaction for the Treatment of MLL Fusion Leukemia” (J Med Chem, 2021)
The source made the active and inactive calls. The calls are words filed in the database; no cut-off is given here.

What was measured:
[1] = Metabolic stability in human liver microsomes assessed as half life at 1 uM in presence of NADPH by LC-MS/MS analysis; assay type: ADME, Microsome
Outline: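 Compound at 1 μM preincubated 5 min at 37 °C with human or rat liver microsomes (0.7 mg/mL) in 100 mM PBS pH 7.4; reaction started with 1 mM NADPH.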

[2] = target: T1, Histone-lysine N-methyltransferase 2A (Homo sapiens, UniProt Q03164); experiment: Inhibition of MLL1 (unknown origin) in human MV4-11 cells assessed as decrease in H3Kme2 level at 1 to 10 uM measured after 7 days by Western blot analysis; assay type: cell-based
Outline: (§1)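 MV4-11 cells exposed to 1, 2.5, 5 and 10 μM; H3K4me1/me2/me3 assessed by Western blot with histone H3 as loading control. Blots blocked in 1% BSA 1 h, primary antibody overnight at 4 °C, DyLight 800 secondary 1 h at 37 °C, infrared imaging.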

[3] = target: T1, Histone-lysine N-methyltransferase 2A; experiment: Inhibition of MLL1 (unknown origin) in human MV4-11 cells assessed as decrease in H3Kme1 level at 1 to 10 uM measured after 7 days by Western blot analysis; assay type: cell-based; conditions: dose 1-10 µM, time 7.0 day; outline: as §1
MV4-11 [4] = experiment: Antiproliferative activity against human MV4-11 cells assessed as cell viability incubated for 72 hrs by CCK8 assay; assay type: functional, cell-based; conditions: MV4-11, 72 h
Outline: (§2)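 Cells seeded at 3000–6000 per well, exposed to inhibitor at several concentrations for 72 h; viability read with CCK8 kit. MV4-11 and K562 grown in modified IMDM + 10% FBS, pen/strep; MOLM-13 in RPMI-1640 + 10% FBS; HUVEC in modified DMEM + 10% FBS; 37 °C, 5% CO2. IC50 as mean ± SD of three independent experiments.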

HUVEC = experiment: Antiproliferative activity against human HUVEC cells assessed as cell viability incubated for 72 hrs by CCK8 assay; assay type: cell-based; outline: as §2
[5] = Half life in Sprague-Dawley rat at 2 mg/kg, iv measured upto 24 hrs by LC-MS/MS analysis; assay type: ADME, organism-based; conditions: in vivo
[6] = Tmax in Sprague-Dawley rat at 10 mg/kg, po measured upto 24 hrs by LC-MS/MS analysis; assay type: ADME, organism-based; conditions: in vivo
Outline: (§3)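 Male SD rats, 6–8 weeks, 220 ± 30 g; single oral dose 10 mg/kg (n = 3). Plasma sampled at 0, 0.25, 0.5, 1, 2, 4, 6, 8 and 24 h, stored at −80 °C, quantified by LC-MS/MS; parameters reported as mean ± SEM.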

[7] = Cmax in Sprague-Dawley rat at 10 mg/kg, po measured upto 24 hrs by LC-MS/MS analysis; assay type: ADME, organism-based; design: route oral, dose 10 mg/kg, time <=24; conditions: in vivo; outline: as §3
[8] = AUC (0 to t) in Sprague-Dawley rat at 10 mg/kg, po measured upto 24 hrs by LC-MS/MS analysis; assay type: ADME, organism-based; design: route oral, dose 10 mg/kg, time <=24; conditions: in vivo; outline: as §3
[9] = AUC (0 to infinity) in Sprague-Dawley rat at 2 mg/kg, iv measured upto 24 hrs by LC-MS/MS analysis; assay type: ADME, organism-based; design: route intravenous, dose 2 mg/kg, time <=24; conditions: in vivo
[10] = Apparent volume of distribution in Sprague-Dawley rat at 10 mg/kg, po measured upto 24 hrs by LC-MS/MS analysis; assay type: ADME, organism-based; conditions: in vivo, read-out: Vz/F; outline: as §3
[11] = Apparent clearance in Sprague-Dawley rat at 10 mg/kg, po measured upto 24 hrs by LC-MS/MS analysis; assay type: ADME, organism-based; conditions: in vivo; outline: as §3
[12] = MRT in Sprague-Dawley rat at 10 mg/kg, po measured upto 24 hrs by LC-MS/MS analysis; assay type: ADME, organism-based; conditions: in vivo; outline: as §3
[13] = MRT in Sprague-Dawley rat at 2 mg/kg, iv measured upto 24 hrs by LC-MS/MS analysis; assay type: ADME, organism-based; conditions: in vivo
MV4-11 [14] = experiment: Antitumor activity against human MV4-11 cells xenografted in Balb/c nude mouse assessed as tumor growth inhibition at 80 mg/kg, po administered daily for 21 days relative to control; assay type: functional; conditions: MV4-11, po, 504 h, time 21 day, read-out: TGI
Outline: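 Female BALB/c nude mice (6–8 weeks) given ~5 × 10^6 MV4-11 cells in 0.2 mL PBS into the flank; at 100–150 mm3 randomized (6/group) to vehicle (0.9% saline) or 40, 80, 120 mg/kg oral (hydrochloride salt) daily for 21 days. Volume = length × width²/2 every other day; GI% = [1 − (TVt − TV0)/(CVt − CV0)] × 100%.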

[15] = target: T1, Histone-lysine N-methyltransferase 2A; experiment: Inhibition of MLL1 (unknown origin) in human MV4-11 cells assessed as decrease in H3Kme3 level at 1 to 10 uM measured after 7 days by Western blot analysis; assay type: cell-based; outline: as §1
[16] = target: T1, Histone-lysine N-methyltransferase 2A; experiment: Inhibition of MLL1 (unknown origin) in human MV4-11 cells assessed as decrease in Meis1 mRNA level at 1 to 10 uM measured after 7 days by RT-PCR analysis; assay type: cell-based
Outline: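 MV4-11 cells treated 7 days at 0, 1, 2.5, 5, 10 μM; total RNA extracted with TRIzol and Hoxa9/Meis1 transcripts measured by quantitative RT-PCR, in triplicate (n = 3); Student's t-tests.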

MV4-11 [17] = experiment: Antitumor activity against human MV4-11 cells xenografted in Balb/c nude mouse assessed as tumor weight inhibition at 80 mg/kg, po administered daily for 21 days relative to control; assay type: functional; conditions: MV4-11, po, 504 h
Outline: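 MV4-11 flank xenografts (~5 × 10^6 cells) in female BALB/c nude mice, 6 per group; daily oral dosing (40, 80, 120 mg/kg) or saline vehicle for 21 days, then tumors excised and weighed.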

T1 sequence (Q03164 1-2718 limits assumed): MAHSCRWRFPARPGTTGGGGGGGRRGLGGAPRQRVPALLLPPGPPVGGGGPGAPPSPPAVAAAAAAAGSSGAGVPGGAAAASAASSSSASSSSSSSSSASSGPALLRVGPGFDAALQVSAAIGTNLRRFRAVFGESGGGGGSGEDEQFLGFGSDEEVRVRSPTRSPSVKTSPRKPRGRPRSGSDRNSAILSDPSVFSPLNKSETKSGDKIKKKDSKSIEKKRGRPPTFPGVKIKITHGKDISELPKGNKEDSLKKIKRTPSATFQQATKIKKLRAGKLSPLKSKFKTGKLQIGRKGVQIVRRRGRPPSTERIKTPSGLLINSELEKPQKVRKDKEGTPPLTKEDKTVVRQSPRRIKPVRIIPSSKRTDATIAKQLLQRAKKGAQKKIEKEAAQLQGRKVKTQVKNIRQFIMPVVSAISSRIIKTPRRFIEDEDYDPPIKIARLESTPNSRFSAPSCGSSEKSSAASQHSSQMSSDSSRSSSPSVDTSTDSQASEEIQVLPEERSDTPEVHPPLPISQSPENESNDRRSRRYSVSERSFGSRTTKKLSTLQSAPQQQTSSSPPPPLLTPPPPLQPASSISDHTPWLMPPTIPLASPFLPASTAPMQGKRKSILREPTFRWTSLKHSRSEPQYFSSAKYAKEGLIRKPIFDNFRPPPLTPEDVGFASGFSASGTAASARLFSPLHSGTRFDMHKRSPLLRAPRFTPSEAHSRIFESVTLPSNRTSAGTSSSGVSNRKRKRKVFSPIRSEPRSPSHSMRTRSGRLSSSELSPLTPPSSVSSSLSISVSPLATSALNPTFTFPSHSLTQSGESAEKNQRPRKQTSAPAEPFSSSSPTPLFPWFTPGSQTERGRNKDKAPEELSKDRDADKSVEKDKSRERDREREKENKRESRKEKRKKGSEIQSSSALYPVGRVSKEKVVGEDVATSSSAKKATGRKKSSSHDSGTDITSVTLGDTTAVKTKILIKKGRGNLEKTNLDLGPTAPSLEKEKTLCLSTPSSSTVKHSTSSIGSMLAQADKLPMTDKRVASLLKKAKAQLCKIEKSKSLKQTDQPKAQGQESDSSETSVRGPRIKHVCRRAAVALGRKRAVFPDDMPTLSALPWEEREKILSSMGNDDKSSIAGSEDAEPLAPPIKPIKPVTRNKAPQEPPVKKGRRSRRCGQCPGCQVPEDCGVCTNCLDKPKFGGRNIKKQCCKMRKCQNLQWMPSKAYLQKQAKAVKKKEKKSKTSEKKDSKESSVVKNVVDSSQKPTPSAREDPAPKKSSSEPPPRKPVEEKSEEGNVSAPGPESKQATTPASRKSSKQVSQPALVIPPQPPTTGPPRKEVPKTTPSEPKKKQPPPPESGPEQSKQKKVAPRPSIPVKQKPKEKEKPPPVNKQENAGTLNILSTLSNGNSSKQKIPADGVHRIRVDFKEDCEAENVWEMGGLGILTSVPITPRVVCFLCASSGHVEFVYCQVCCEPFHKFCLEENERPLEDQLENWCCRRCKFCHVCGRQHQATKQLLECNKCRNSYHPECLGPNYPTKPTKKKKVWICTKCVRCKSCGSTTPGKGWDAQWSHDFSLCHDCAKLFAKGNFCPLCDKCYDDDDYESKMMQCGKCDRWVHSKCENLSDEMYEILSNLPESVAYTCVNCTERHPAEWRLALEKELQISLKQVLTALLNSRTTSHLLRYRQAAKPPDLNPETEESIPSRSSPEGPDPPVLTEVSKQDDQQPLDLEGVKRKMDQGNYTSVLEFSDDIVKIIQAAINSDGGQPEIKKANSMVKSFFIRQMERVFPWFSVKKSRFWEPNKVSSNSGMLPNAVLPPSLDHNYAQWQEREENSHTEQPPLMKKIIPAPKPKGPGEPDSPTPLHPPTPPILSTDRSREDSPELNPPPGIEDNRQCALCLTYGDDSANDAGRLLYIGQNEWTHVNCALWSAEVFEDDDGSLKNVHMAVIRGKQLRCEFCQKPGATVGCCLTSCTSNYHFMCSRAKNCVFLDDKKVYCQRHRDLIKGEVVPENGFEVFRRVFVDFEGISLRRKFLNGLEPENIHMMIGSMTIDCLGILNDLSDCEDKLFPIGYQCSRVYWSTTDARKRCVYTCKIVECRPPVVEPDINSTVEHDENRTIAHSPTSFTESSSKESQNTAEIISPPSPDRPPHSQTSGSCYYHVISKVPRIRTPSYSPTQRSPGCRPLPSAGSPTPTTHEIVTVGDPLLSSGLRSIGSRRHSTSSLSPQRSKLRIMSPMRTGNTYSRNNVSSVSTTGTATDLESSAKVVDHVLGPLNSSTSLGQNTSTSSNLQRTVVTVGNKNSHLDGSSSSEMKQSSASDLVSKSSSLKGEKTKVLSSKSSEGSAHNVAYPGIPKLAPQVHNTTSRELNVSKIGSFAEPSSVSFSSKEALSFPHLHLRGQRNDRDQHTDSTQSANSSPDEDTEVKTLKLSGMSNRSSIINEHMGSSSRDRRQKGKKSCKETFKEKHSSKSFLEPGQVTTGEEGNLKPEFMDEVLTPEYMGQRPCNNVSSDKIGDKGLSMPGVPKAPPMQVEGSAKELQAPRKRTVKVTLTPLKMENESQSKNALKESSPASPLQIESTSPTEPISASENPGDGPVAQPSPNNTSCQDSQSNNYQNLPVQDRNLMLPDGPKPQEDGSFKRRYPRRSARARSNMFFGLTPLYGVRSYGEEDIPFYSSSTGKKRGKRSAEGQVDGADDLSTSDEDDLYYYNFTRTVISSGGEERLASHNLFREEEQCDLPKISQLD
T1 sequence (Q03164 2719-3969 limits assumed): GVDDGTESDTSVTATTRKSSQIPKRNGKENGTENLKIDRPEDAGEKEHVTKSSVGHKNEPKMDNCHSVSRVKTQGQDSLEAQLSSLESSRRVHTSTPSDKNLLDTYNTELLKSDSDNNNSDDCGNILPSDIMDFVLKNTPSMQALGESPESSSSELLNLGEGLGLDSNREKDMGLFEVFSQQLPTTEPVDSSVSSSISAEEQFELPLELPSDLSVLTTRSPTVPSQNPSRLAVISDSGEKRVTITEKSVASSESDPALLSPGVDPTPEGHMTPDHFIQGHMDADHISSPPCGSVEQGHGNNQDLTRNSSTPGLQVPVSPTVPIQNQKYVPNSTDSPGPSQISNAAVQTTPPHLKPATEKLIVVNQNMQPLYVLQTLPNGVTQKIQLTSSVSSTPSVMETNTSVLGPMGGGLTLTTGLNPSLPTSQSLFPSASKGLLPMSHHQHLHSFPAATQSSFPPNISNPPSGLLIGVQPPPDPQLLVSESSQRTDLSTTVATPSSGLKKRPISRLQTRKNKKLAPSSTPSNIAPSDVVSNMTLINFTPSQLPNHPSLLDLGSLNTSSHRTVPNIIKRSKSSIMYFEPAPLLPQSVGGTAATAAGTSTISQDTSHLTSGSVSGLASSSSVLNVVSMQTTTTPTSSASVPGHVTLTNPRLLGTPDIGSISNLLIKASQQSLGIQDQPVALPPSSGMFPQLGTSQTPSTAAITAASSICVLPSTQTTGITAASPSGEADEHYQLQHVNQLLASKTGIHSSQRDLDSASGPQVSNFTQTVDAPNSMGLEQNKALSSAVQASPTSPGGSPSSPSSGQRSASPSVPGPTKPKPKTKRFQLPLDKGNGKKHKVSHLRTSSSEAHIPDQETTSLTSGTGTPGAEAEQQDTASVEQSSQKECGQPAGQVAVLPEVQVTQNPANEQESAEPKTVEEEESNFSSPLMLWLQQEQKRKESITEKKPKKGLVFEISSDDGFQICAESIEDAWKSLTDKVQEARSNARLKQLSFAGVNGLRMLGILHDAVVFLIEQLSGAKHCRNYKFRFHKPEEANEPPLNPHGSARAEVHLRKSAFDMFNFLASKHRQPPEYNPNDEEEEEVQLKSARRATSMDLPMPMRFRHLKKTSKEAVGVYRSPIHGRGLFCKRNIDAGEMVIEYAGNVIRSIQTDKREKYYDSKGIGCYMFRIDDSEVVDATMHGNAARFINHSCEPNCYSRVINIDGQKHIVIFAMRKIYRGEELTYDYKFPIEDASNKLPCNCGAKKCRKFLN

- half-life at 1 µM [1]: 1.17 h
- inhibition [2]: Active
- inhibition [3]: Dose-Dependent Effect
- IC50 (MV4-11 [4]): 12.6 µM
- half-life [5]: 1.7 h
- Tmax [6]: 2 h
- Cmax [7]: 159 ng/mL
- AUC(0-t) at 24 h [8]: 1320 ng·h/mL
- AUC(0-inf) [9]: 424 ng·h/mL
- Vd/F [10]: 37.1 L/kg
- CL/F [11]: 97.2 mL/min/kg
- MRT [12]: 5.42 h
- MRT [13]: 1.18 h
- inhibition [15]: Active
- inhibition [16]: Active
Compound: CN1CCN(c2cc(F)c(-c3ccc(C(=O)N(C)C)cc3)cc2Nc2ncnc(Cl)c2N)CC1
- IC50 (HUVEC): > 100 µM
- inhibition in vivo at 80 mg/kg (MV4-11 [14]): 53.6%
- inhibition in vivo at 80 mg/kg (MV4-11 [17]): 51.6%
